Legend:
[1] = Percentage of remaining compound after 30 min incubation in rat liver microsomes was determined as metabolic stability; format: ADME, Microsome; conditions: read-out: Remaining compound
Method in brief: (§1)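 Compound incubated with rat, dog or human liver microsomes for 30 min at 37 °C. Residual parent compound in the reaction mixture was measured directly by LC-MS and expressed as % remaining.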

[2] = system: Human immunodeficiency virus 1; assay: Effective concentration against PI-Resistant HIV strain (M2); format: functional, organism-based; conditions: for EC50: Human immunodeficiency virus 1
Method in brief: (§2)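 MTT cytopathic-effect assay in MT-4 cells infected with recombinant HIV carrying clinical-isolate-derived protease and RT sequences in an HXB2-derived backbone. Inoculum 200-250 CCID50/well, 30 000 cells/well, compound over a concentration range. Incubation 5 days at 37 °C, 5% CO2. […] Cytotoxicity run in parallel on mock-infected cells.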

[3] = system: Human immunodeficiency virus 1; assay: Effective concentration against PI-Resistant HIV strain (M4); format: functional, organism-based; conditions: for EC50: Human immunodeficiency virus 1; method in brief: as §2
[4] = system: Human immunodeficiency virus 1; assay: Effective concentration as average activity on mutant HIV panel (AVMUT); format: functional, organism-based; conditions: for EC50: Human immunodeficiency virus 1
Method in brief: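 Mean pEC50 across the panel of PI-resistant recombinant clinical-isolate strains. Each strain was tested by MTT CPE assay in MT-4 cells at 200-250 CCID50/well and 30 000 cells/well, read after 5 days at 37 °C, 5% CO2.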

[5] = system: Human immunodeficiency virus 1; assay: Effective concentration against PI-Resistant HIV strain (M5); format: functional, organism-based; conditions: for EC50: Human immunodeficiency virus 1; method in brief: as §2
[6] = system: Human immunodeficiency virus 1; assay: Effective concentration of against HIV Wild Type (IIIB) strain; format: functional, organism-based; conditions: for EC50: Human immunodeficiency virus 1
Method in brief: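 Wild-type HIV-1 IIIB was tested in MT-4 cells by MTT colorimetric CPE assay. Compound was serially diluted, with virus at 200-250 CCID50/well and 30 000 cells/well. […] Mock-infected cultures were run in parallel for cytotoxicity.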

[7] = Percentage of remaining compound after 30 min incubation in human liver microsomes was determined as metabolic stability; format: ADME, Microsome; conditions: read-out: Remaining compound; method in brief: as §1
[8] = Percentage of remaining compound after 30 min incubation in dog liver microsomes was determined as metabolic stability; format: ADME, Canis lupus familiaris, Microsome; conditions: read-out: Remaining compound; method in brief: as §1
[9] = system: Human immunodeficiency virus 1; assay: Effective concentration against PI-Resistant HIV strain (M1); format: functional, organism-based; method in brief: as §2
[10] = system: Human immunodeficiency virus 1; assay: Effective concentration against PI-Resistant HIV strain (M3); format: functional, organism-based; conditions: for EC50: Human immunodeficiency virus 1; method in brief: as §2
[11] = Maximum plasma concentration in dog after 80 mg/kg oral administration; format: ADME, organism-based, Canis lupus familiaris; set-up: dose 80 mg/kg, route oral
Method in brief: (§3)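 Single oral dose of 80 mg/kg given to dogs as a PEG400 solution. Plasma exposure parameters are reported as the mean of four measurements, with the standard deviation in parentheses.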

[12] = Time to reach maximum concentration in dog after 80 mg/kg oral administration; format: ADME, organism-based, Canis lupus familiaris; set-up: dose 80 mg/kg, route oral; conditions: in vivo; method in brief: as §3
[13] = Half-life in dog after 80 mg/kg oral administration; format: ADME, organism-based, Canis lupus familiaris; set-up: dose 80 mg/kg, route oral; conditions: in vivo; method in brief: as §3
[14] = Area under concentration time curve value in dog after 80 mg/kg oral administration; format: ADME, organism-based, Canis lupus familiaris; set-up: dose 80 mg/kg, route oral; conditions: in vivo; method in brief: as §3

SMILES	remaining at 0.5 h [1] [%]	EC50 [2] [nM]	EC50 [3] [nM]	EC50 [4] [nM]	EC50 [5] [nM]	EC50 [6] [nM]	remaining at 0.5 h [7] [%]	remaining at 0.5 h [8] [%]	EC50 [9] [nM]	EC50 [10] [nM]	Cmax [11] [ng/mL]	Tmax [12] [h]	half-life [13] [min]	AUC last [14] [ng·h/mL]	Log EC50 [2]	Log EC50 [3]	Log EC50 [4]	Log EC50 [5]	Log EC50 [6]	Log EC50 [10]
CC(C)CN(C[C@@H](O)[C@H](Cc1ccccc1)NC(=O)O[C@H]1CCOC1)S(=O)(=O)c1ccc(N)cc1	83	204	170	324	741	37.2	116	81	741	195	–	–	–	–	–	–	–	–	–	–
CC(C)CN(C[C@@H](O)[C@H](Cc1ccccc1)NC(=O)O[C@@H]1CO[C@@H]2OCC[C@@H]21)S(=O)(=O)c1ccc(N)cc1	–	60.3	21.4	30.9	26.3	10.7	–	–	37.2	21.4	–	–	–	–	–	–	–	–	–	–
CC(C)CN(C[C@@H](O)[C@H](Cc1ccccc1)NC(=O)O[C@H]1CO[C@H]2OCC[C@H]21)S(=O)(=O)c1ccc([N+](=O)[O-])cc1	–	29.5	21.9	21.4	45.7	2.45	–	–	33.9	4.57	–	–	–	–	–	–	–	–	–	–
CC(C)CN(C[C@@H](O)[C@H](Cc1ccccc1)NC(=O)O[C@H]1CO[C@H]2OCC[C@H]21)S(=O)(=O)c1cccc(N)c1	–	47.9	26.3	42.7	26.3	4.37	–	–	759	28.2	–	–	–	–	–	–	–	–	–	–
CC(C)CN(C[C@@H](O)[C@H](Cc1ccccc1)NC(=O)O[C@H]1CO[C@H]2OCC[C@H]21)S(=O)(=O)c1ccc(CN)cc1	–	15.8	6.61	7.76	5.62	7.08	–	–	7.59	6.03	–	–	–	–	–	–	–	–	–	–
CC(C)CN(C[C@@H](O)[C@H](Cc1ccccc1)NC(=O)O[C@H]1CO[C@H]2OCC[C@H]21)S(=O)(=O)c1ccc(O)cc1	–	10	6.03	8.71	6.17	6.31	–	–	23.4	6.03	–	–	–	–	–	–	–	–	–	–
CC(C)CN(C[C@@H](O)[C@H](Cc1ccccc1)NC(=O)O[C@H]1CO[C@H]2OCC[C@H]21)S(=O)(=O)c1ccc2c(c1)OCO2	21	6.46	3.98	6.46	4.07	0.617	52	53	32.4	3.47	3780	2.5	123	18100	–	–	–	–	–	–
CC(C)CN(C[C@@H](O)[C@H](Cc1ccccc1)NC(=O)O[C@@H]1CO[C@H]2OCC[C@H]21)S(=O)(=O)c1ccc(N)cc1	–	2240	1120	977	–	240	–	–	759	479	–	–	–	–	–	–	–	–	–	–
CC(C)CN(C[C@@H](O)[C@H](Cc1ccccc1)NC(=O)O[C@H]1CO[C@@H]2OCC[C@@H]21)S(=O)(=O)c1ccc(N)cc1	–	–	–	–	–	309	–	–	–	–	–	–	–	–	–	–	–	–	–	–
CC(C)CN(C[C@@H](O)[C@H](Cc1ccccc1)NC(=O)O[C@H]1CO[C@H]2OCC[C@H]21)S(=O)(=O)c1ccc(I)cc1	–	13.8	5.25	8.71	5.01	1.51	–	–	33.1	4.07	–	–	–	–	–	–	–	–	–	–
CC(=O)c1ccc(S(=O)(=O)N(CC(C)C)C[C@@H](O)[C@H](Cc2ccccc2)NC(=O)O[C@H]2CO[C@H]3OCC[C@H]32)cc1	–	15.8	–	13.8	11.7	1.95	–	–	31.6	6.03	–	–	–	–	–	–	–	–	–	–
CC(C)CN(C[C@@H](O)[C@H](Cc1ccccc1)NC(=O)O[C@H]1CO[C@H]2OCC[C@H]21)S(=O)(=O)c1ccc(C#N)cc1	–	155	89.1	97.7	138	5.25	–	–	115	39.8	–	–	–	–	–	–	–	–	–	–
COc1ccc(S(=O)(=O)N(CC(C)C)C[C@@H](O)[C@H](Cc2ccccc2)NC(=O)O[C@H]2CO[C@H]3OCC[C@H]32)cc1	25	6.03	4.68	4.47	2.88	0.589	56	11	10.2	2.24	1180	0.6	88.5	2700	–	–	–	–	–	–
CC(C)(C)NC(=O)[C@@H]1CN(Cc2cccnc2)CCN1C[C@@H](O)C[C@@H](Cc1ccccc1)C(=O)N[C@H]1c2ccccc2C[C@H]1O	97	–	–	–	–	–	95	85	–	–	–	–	–	–	–	–	–	–	–	–
CC(C)CN(C[C@@H](O)[C@H](Cc1ccccc1)NC(=O)OC1COC2OCCC12)S(=O)(=O)c1ccccc1 (mixture of isomers)	–	135	41.7	67.6	30.9	2.75	–	–	166	47.9	–	–	–	–	–	–	–	–	–	–
Cc1ccc(S(=O)(=O)N(CC(C)C)C[C@@H](O)[C@H](Cc2ccccc2)NC(=O)OC2COC3OCCC23)cc1 (mixture of isomers)	–	107	38	60.3	40.7	5.25	–	–	129	35.5	–	–	–	–	–	–	–	–	–	–
CC(C)CN(C[C@@H](O)[C@H](Cc1ccccc1)NC(=O)O[C@H]1CO[C@H]2OCC[C@H]21)S(=O)(=O)c1ccc(N)cc1 (stereo in doubt; form 1)	–	–	–	–	–	–	–	–	–	–	–	–	–	–	-6.72	-6.84	-6.81	-6.9	-7.36	-6.76
CC(C)CN(C[C@@H](O)[C@H](Cc1ccccc1)NC(=O)O[C@H]1CO[C@H]2OCC[C@H]21)S(=O)(=O)c1ccc(N)cc1 (stereo in doubt; form 2)	92	–	–	–	–	–	85	80	5.13	–	19100	1	46.9	74100	-8.14	–	-8.29	–	-8.39	-8.14

Reference: ChEMBL document CHEMBL1142722, “Discovery and selection of TMC114, a next generation HIV-1 protease inhibitor” (J Med Chem, 2005)
